Results taken from ChEMBL document CHEMBL3351768, “7-(4-Alkylidenylpiperidinyl)-quinolone bacterial topoisomerase inhibitors” (2014).
≈ marks a conversion by molar mass, not a printed value.

Tests used:
Format in all cases: functional
Streptococcus pneumoniae [1] = experiment: Antibacterial activity against ciprofloxacin-susceptible Streptococcus pneumoniae ATCC49619 by broth microdilution method
Procedure, shortened: (§1)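 MIC by broth microdilution following CLSI M07-A9 guidelines for aerobically growing bacteria. Where a compound was tested more than once, across several test dates or batches, the modal MIC is reported.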

Streptococcus pneumoniae [2] = experiment: Antibacterial activity against ciprofloxacin-resistant Streptococcus pneumoniae OC5465 clinical isolate by broth microdilution method
Streptococcus pneumoniae [3] = experiment: Antibacterial activity against ciprofloxacin-resistant Streptococcus pneumoniae OC6608 clinical isolate by broth microdilution method
Streptococcus pneumoniae [4] = experiment: Antibacterial activity against ciprofloxacin-resistant Streptococcus pneumoniae OC6578 clinical isolate by broth microdilution method
Staphylococcus aureus [5] = experiment: Antibacterial activity against ciprofloxacin-susceptible Staphylococcus aureus OC4172 by broth microdilution method; procedure, shortened: as §1
Staphylococcus aureus [6] = experiment: Antibacterial activity against methicillin-resistant Staphylococcus aureus OC2805 by broth microdilution method
Procedure, shortened: (§2)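 Broth microdilution MIC per CLSI M07-A9 guidelines for aerobically growing bacteria. Where a compound was tested several times (multiple test dates and batches), the modal MIC is reported.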

[7] = test system: Staphylococcus epidermidis; experiment: Antibacterial activity against methicillin-resistant Staphylococcus epidermidis OC5340 by broth microdilution method; procedure, shortened: as §2
Escherichia coli = experiment: Antibacterial activity against Escherichia coli ATCC 25922 by broth microdilution method; procedure, shortened: as §1

| SMILES | MIC (Streptococcus pneumoniae [1]) [µg/mL] | MIC (Streptococcus pneumoniae [2]) [µg/mL] | MIC (Streptococcus pneumoniae [3]) [µg/mL] | MIC (Streptococcus pneumoniae [4]) [µg/mL] | MIC (Staphylococcus aureus [5]) [µg/mL] | MIC (Staphylococcus aureus [6]) [µg/mL] | MIC [7] [µg/mL] | MIC (Escherichia coli) [µg/mL] |
| --- | --- | --- | --- | --- | --- | --- | --- | --- |
| CC(CN)=C1CCN(c2cc3c(cc2F)c(=O)c(C(=O)O)cn3C2CC2)CC1 | 1 (≈ 2.59 µM) | 8 (≈ 20.8 µM) | 8 (≈ 20.8 µM) | 2 (≈ 5.19 µM) | 0.12 (≈ 0.311 µM) | – | – | – |
| CC1COc2c(N3CCC(=C(F)CN)CC3)c(F)cc3c(=O)c(C(=O)O)cn1c23 (racemic) | 0.5 (≈ 1.23 µM) | 8 (≈ 19.7 µM) | 2 (≈ 4.93 µM) | 8 (≈ 19.7 µM) | 0.25 (≈ 0.617 µM) | – | – | – |
| NCC(Cl)=C1CCN(c2cc3c(cc2F)c(=O)c(C(=O)O)cn3C2CC2)CC1 | 0.12 (≈ 0.296 µM) | 1 (≈ 2.46 µM) | – | 0.5 (≈ 1.23 µM) | 0.03 (≈ 0.0739 µM) | – | – | – |
| NCC(F)=C1CCN(c2c(F)cc3c(=O)c(C(=O)O)cn(C4CC4)c3c2OC(F)F)CC1 | 0.25 (≈ 0.549 µM) | 0.25 (≈ 0.549 µM) | 0.25 (≈ 0.549 µM) | 2 (≈ 4.39 µM) | 0.06 (≈ 0.132 µM) | – | – | – |
| COc1c(N2CCC(=C(Cl)CN(C)C)CC2)c(F)cc2c(=O)c(C(=O)O)cn(C3CC3)c12 | 0.5 (≈ 1.08 µM) | 2 (≈ 4.31 µM) | 8 (≈ 17.2 µM) | 8 (≈ 17.2 µM) | 0.25 (≈ 0.539 µM) | – | – | – |
| CCNCC(Cl)=C1CCN(c2c(F)cc3c(=O)c(C(=O)O)cn(C4CC4)c3c2OC)CC1 | 0.25 (≈ 0.539 µM) | 1 (≈ 2.16 µM) | 1 (≈ 2.16 µM) | 1 (≈ 2.16 µM) | 0.12 (≈ 0.259 µM) | – | – | – |
| COc1c(N2CCC(=C(Cl)CNC(C)C)CC2)c(F)cc2c(=O)c(C(=O)O)cn(C3CC3)c12 | 0.5 (≈ 1.05 µM) | 2 (≈ 4.18 µM) | – | 4 (≈ 8.37 µM) | 0.12 (≈ 0.251 µM) | – | – | – |
| NCC(Cl)=C1CCN(c2nc3c(cc2F)c(=O)c(C(=O)O)cn3C2CC2)CC1 | 0.12 (≈ 0.295 µM) | 1 (≈ 2.46 µM) | 1 (≈ 2.46 µM) | 0.25 (≈ 0.614 µM) | 0.06 (≈ 0.147 µM) | – | – | – |
| NCC(F)=C1CCN(c2cc3c(cc2F)c(=O)c(C(=O)O)cn3C2CC2)CC1 | 0.06 (≈ 0.154 µM) | – | – | 1 (≈ 2.57 µM) | 0.03 (≈ 0.077 µM) | – | – | – |
| CC(CN)=C1CCN(c2nc3c(cc2F)c(=O)c(C(=O)O)cn3C2CC2)CC1 | 0.12 (≈ 0.311 µM) | 1 (≈ 2.59 µM) | 0.25 (≈ 0.647 µM) | 1 (≈ 2.59 µM) | 0.06 (≈ 0.155 µM) | – | – | – |
| NCC(F)=C1CCN(c2nc3c(cc2F)c(=O)c(C(=O)O)cn3C2CC2)CC1 | 0.12 (≈ 0.307 µM) | 1 (≈ 2.56 µM) | 2 (≈ 5.12 µM) | 0.5 (≈ 1.28 µM) | 0.03 (≈ 0.0768 µM) | – | – | – |
| COc1c(N2CCC(=C(F)CN)CC2)c(F)cc2c(=O)c(C(=O)O)cn(C3CC3)c12 | 0.12 (≈ 0.286 µM) | 0.5 (≈ 1.19 µM) | 0.5 (≈ 1.19 µM) | 1 (≈ 2.38 µM) | 0.03 (≈ 0.0715 µM) | – | – | – |
| NCC(Cl)=C1CCN(c2c(F)cc3c(=O)c(C(=O)O)cn(C4CC4)c3c2OC(F)F)CC1 | 0.12 (≈ 0.254 µM) | 0.12 (≈ 0.254 µM) | 0.5 (≈ 1.06 µM) | 1 (≈ 2.12 µM) | 0.06 (≈ 0.127 µM) | 1 (≈ 2.12 µM) | 0.5 (≈ 1.06 µM) | 0.5 (≈ 1.06 µM) |
| C[C@H]1COc2c(N3CCC(=C(Cl)CN)CC3)c(F)cc3c(=O)c(C(=O)O)cn1c23 | 0.03 (≈ 0.0711 µM) | 0.5 (≈ 1.19 µM) | 0.25 (≈ 0.593 µM) | 0.25 (≈ 0.593 µM) | ≤ 0.015 | – | – | – |
| NCC=C1CCN(c2nc3c(cc2F)c(=O)c(C(=O)O)cn3C2CC2)CC1 | 0.5 (≈ 1.34 µM) | – | 8 (≈ 21.5 µM) | 8 (≈ 21.5 µM) | 0.12 (≈ 0.322 µM) | – | – | – |
| CC(CN)=C1CCN(c2c(F)cc3c(=O)c(C(=O)O)cn4c3c2OCC4C)CC1 (racemic) | 1 (≈ 2.49 µM) | > 16 | 4 (≈ 9.96 µM) | > 16 | 0.5 (≈ 1.25 µM) | – | – | – |
| CNCC(Cl)=C1CCN(c2c(F)cc3c(=O)c(C(=O)O)cn(C4CC4)c3c2OC)CC1 | 0.06 (≈ 0.133 µM) | 0.25 (≈ 0.556 µM) | 0.25 (≈ 0.556 µM) | 0.5 (≈ 1.11 µM) | ≤ 0.015 | 0.5 (≈ 1.11 µM) | 0.5 (≈ 1.11 µM) | 0.5 (≈ 1.11 µM) |
| COc1c(N2CCC(=C(C)CN)CC2)c(F)cc2c(=O)c(C(=O)O)cn(C3CC3)c12 | 0.12 (≈ 0.289 µM) | 0.25 (≈ 0.602 µM) | – | 0.25 (≈ 0.602 µM) | 0.03 (≈ 0.0722 µM) | – | – | – |
| O=C(O)c1cn(C2CC2)c2cc(N3CCNCC3)c(F)cc2c1=O [CIPROFLOXACIN] | 1 (≈ 3.02 µM) | – | – | – | 0.12 (≈ 0.362 µM) | – | 8 (≈ 24.1 µM) | – |
| COc1c(N2CCC(=C(Cl)CN)CC2)c(F)cc2c(=O)c(C(=O)O)cn(C3CC3)c12 | 0.06 (≈ 0.138 µM) | 0.25 (≈ 0.574 µM) | 0.25 (≈ 0.574 µM) | 0.25 (≈ 0.574 µM) | ≤ 0.015 | 0.25 (≈ 0.574 µM) | 0.25 (≈ 0.574 µM) | 0.25 (≈ 0.574 µM) |
